The values that follow come from ChEMBL document CHEMBL3091324, “The optimization of aminooxadiazoles as orally active inhibitors of Cdc7” (Bioorg Med Chem Lett, 2013).

≈ marks a conversion by molar mass, not a printed value.

Series [1] in a line: Intrinsic clearance in rat liver microsomes. It is filed as ADME. As to conditions: read-out: CLH; call rule not given here. On the technique in general: Microsomes from liver hold many membrane-bound enzymes, among them those of drug oxidation.
Series [2] addresses Cyclin-dependent kinase 2/cyclin E1 (Homo sapiens, UniProt P24941). Description: Inhibition of CDK2/cyclin E (unknown origin) using ULight peptide as substrate by HTRF assay. It is filed as protein-complex assay. (Time-resolved FRET reads energy transfer from a long-lived donor to a nearby acceptor.)
Series [3] has as its system Hepatocyte. Description: Drug metabolism in rat hepatocytes assessed as GSH adduct level. The series is classed as ADME, cell-based.
For series [4], the target named is Cell division cycle 7-related protein kinase (Homo sapiens, UniProt O00311). The series can be described thus: Inhibition of Cdc7-mediated MCM2 phosphorylation at Ser53 in human HCT116 cells after 14 hrs by immunostaining assay. It is filed as cell-based, HCT-116.
Cell division cycle 7-related protein kinase, sequence (O00311 whole entry): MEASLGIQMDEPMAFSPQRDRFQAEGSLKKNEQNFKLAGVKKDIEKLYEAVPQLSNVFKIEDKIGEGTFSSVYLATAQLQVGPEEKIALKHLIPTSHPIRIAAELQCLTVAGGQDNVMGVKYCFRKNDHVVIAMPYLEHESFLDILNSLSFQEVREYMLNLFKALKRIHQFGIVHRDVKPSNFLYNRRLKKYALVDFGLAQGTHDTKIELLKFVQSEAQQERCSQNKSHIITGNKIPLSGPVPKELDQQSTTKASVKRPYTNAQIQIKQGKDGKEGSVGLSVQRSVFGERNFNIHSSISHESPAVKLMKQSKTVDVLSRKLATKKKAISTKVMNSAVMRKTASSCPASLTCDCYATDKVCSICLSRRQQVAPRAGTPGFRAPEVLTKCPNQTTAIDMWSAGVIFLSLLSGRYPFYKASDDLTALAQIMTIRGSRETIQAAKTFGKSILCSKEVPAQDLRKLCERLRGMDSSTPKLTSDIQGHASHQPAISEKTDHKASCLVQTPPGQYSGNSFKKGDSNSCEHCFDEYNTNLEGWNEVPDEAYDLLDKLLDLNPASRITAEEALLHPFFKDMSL
Series [5] in a line: Intrinsic clearance in human liver microsomes. As to conditions: read-out: CLH. The series is classed as ADME.
The target in series [6] is CDC7/DBF4 (Cell division cycle 7-related protein kinase/Activator of S phase kinase) (Homo sapiens, UniProt O00311). Description: Inhibition of Cdc7/Dbf4 (unknown origin)-mediated MCM2 phosphorylation at Ser53 by protein A amplified luminescent proximity homogeneous assay. The series is classed as protein-complex assay.
CDC7/DBF4 (Cell division cycle 7-related protein kinase/Activator of S phase kinase), sequence (Q9UBU7 whole entry): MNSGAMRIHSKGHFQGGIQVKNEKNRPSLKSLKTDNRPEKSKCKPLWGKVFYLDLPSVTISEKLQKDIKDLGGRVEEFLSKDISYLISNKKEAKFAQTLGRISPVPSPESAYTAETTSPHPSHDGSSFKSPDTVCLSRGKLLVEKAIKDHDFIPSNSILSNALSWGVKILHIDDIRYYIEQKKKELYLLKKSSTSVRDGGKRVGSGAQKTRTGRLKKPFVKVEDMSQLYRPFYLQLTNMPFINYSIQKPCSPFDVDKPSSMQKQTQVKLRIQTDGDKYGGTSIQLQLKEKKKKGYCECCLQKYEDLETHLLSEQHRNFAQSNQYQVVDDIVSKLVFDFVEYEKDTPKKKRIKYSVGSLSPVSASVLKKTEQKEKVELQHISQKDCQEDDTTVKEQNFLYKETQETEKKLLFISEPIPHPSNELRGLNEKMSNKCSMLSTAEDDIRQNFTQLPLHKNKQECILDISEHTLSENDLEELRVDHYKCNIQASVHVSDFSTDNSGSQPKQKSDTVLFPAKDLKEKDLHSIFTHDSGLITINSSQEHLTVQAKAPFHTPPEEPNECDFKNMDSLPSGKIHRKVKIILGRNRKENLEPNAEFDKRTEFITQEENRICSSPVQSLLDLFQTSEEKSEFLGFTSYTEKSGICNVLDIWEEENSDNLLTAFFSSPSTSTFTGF
CDC7/DBF4 (Cell division cycle 7-related protein kinase/Activator of S phase kinase), sequence (O00311 whole entry): as the sequence (O00311 whole entry) above
The subject of series [7] is Plasma. Description: Unbound plasma concentration in NCR/nude mouse xenografted with human HCT116 cells at 100 mg/kg, po measured at 16 hrs by LC-MS analysis. As to conditions: in vivo. Also on record: dose 100 mg/kg, route oral. It is filed as ADME, organism-based, HCT-116. The gist of the method:
(§1)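 Female NCR/nude mice (n = 3) dosed orally at 100 mg/kg; plasma sampled at 6 and 16 h; unbound concentration calculated from total plasma concentration and percent free fraction in mouse plasma.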
In general terms: Xenograft models place foreign cells or tissue in a host animal.

Series [8] in a line: Oral bioavailability rat in 5 mg/kg. As to conditions: in vivo. The series is classed as ADME, organism-based.
For series [9], the system named is Mus musculus. Description: In vivo inhibition of Cdc7 in tumor of NCR/nude mouse xenografted with human HCT116 cells assessed as remaining Ser53 phosphorylated MCM2 level at 100 mg/kg, po measured at 16 hrs relative to control. It is filed as functional, HCT-116. The gist of the method: (§2)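 Female NCR/nude mice (n = 3 per group) given single oral dose of 100 mg/kg; pMCM2 levels measured at 6 and 16 h, expressed as % remaining versus vehicle control group; significance by one-way ANOVA with Dunnett's test.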

The nature of series [10]: Clearance in rat at 2 mg/kg, iv and 5 mg/kg, po. The series is classed as ADME, organism-based. Particulars: in vivo.
Series [11] can be described thus: Mean residence time in rat at 2 mg/kg, iv and 5 mg/kg, po. It is filed as ADME, organism-based. Particulars: in vivo.
Series [12] is described as follows: Volume of distribution at steady state in rat at 2 mg/kg, iv and 5 mg/kg, po. Particulars: in vivo, read-out: Vdss. It is filed as ADME, organism-based.
The target in series [13] is CDK9/cyclin T1 (Homo sapiens, UniProt P50750). The series can be described thus: Inhibition of CDK9/cyclin T1 (unknown origin) using 4eBP1 ULight peptide as substrate by HTRF assay. It is filed as protein-complex assay.
CDK9/cyclin T1, sequence (O60563 whole entry): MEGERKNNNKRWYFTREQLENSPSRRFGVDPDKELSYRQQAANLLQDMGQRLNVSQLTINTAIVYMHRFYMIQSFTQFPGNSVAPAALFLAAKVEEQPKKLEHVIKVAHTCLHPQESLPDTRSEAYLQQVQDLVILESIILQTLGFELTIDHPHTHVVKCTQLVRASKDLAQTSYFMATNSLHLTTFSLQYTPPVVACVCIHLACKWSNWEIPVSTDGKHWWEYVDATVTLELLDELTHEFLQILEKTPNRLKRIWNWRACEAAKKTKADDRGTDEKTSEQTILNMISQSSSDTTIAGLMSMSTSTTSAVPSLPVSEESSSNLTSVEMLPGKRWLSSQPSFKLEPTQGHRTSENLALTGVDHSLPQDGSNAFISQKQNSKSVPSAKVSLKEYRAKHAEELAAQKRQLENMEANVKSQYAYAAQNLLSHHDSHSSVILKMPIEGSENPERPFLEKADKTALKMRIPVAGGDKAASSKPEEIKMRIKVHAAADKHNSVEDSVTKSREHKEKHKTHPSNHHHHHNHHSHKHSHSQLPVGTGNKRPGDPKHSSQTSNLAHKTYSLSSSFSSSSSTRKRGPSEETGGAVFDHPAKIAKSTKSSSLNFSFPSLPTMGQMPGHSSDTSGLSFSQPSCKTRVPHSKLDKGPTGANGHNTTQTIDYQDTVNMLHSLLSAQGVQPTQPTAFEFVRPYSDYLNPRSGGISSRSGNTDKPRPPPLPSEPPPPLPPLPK
CDK9/cyclin T1, sequence (P50750 whole entry): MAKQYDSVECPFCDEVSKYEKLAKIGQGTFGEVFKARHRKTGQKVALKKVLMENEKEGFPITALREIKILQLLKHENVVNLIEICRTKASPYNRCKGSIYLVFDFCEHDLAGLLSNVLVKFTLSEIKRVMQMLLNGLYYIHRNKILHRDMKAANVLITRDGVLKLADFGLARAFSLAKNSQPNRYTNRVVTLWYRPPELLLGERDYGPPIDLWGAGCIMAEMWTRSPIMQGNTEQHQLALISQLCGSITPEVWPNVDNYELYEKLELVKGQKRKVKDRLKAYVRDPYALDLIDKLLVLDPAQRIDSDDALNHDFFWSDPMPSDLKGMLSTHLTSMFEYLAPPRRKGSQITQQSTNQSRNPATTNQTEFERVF
Series [14] can be described thus: Solubility of the compound in simulated intestinal fluid. It is filed as ADME.
The target of series [15] is Cyclin-dependent kinase 1/cyclin B1 (Homo sapiens, UniProt P06493). Description: Inhibition of CDK1/cyclin B (unknown origin) by HTRF assay. The series is classed as protein-complex assay.
Cyclin-dependent kinase 1/cyclin B1, sequence (P06493 whole entry): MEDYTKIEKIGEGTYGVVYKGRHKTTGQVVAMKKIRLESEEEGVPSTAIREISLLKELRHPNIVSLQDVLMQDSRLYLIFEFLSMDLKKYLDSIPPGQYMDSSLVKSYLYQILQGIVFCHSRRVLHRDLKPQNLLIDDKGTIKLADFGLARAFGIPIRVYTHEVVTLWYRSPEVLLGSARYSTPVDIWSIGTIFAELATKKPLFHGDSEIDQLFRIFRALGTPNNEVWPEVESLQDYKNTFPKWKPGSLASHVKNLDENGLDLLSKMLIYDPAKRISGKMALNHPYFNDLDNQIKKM
Cyclin-dependent kinase 1/cyclin B1, sequence (P14635 whole entry, further chain): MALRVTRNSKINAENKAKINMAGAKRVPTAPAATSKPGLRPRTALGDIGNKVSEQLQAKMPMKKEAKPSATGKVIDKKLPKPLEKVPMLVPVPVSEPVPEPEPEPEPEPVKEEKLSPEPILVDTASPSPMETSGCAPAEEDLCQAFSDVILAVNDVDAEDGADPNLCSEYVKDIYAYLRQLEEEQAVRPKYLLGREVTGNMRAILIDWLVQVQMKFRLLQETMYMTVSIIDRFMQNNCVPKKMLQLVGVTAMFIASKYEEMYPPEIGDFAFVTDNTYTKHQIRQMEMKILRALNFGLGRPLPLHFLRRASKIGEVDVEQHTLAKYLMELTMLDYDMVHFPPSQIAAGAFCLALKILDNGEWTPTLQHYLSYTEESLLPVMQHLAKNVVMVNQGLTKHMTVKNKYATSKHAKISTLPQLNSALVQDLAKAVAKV
Series [16] has as its system HCT-116. Description: Cytotoxicity against human HCT116 cells assessed as cell viability after days by CellTiterGlo assay. The series is classed as functional, cell-based. The gist of the method:
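HCT-116 cells exposed to compound for 4 d; cell viability IC50 determined.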

For series [17], the system named is Plasma. The series can be described thus: Unbound plasma concentration in NCR/nude mouse xenografted with human HCT116 cells at 100 mg/kg, po measured at 6 hrs by LC-MS analysis. Also on record: dose 100 mg/kg, route oral. Particulars: in vivo. The series is classed as ADME, organism-based, HCT-116. Put shortly:
as §1

The subject of series [18] is Mus musculus. Description: In vivo inhibition of Cdc7 in tumor of NCR/nude mouse xenografted with human HCT116 cells assessed as remaining Ser53 phosphorylated MCM2 level at 100 mg/kg, po measured at 6 hrs relative to control. The series is classed as functional, HCT-116. Put shortly: as §2
Series [19] concerns Mus musculus. Description: In vivo inhibition of Cdc7-mediated MCM2 phosphorylation at Ser53 in tumor of NCR/nude mouse xenografted with human HCT116 cells at 100 mg/kg, po. It is filed as functional, organism-based. Also on record: dose 100 mg/kg. Particulars: HCT-116, TDE = time-dependent effect. The gist of the method: as §2
A short description of series [20]: Volume of distribution at steady state in rat at 2 mg/kg, iv and 2 mg/kg, po. Particulars: in vivo, read-out: Vdss. The series is classed as ADME, organism-based.
Series [21] is described as follows: Oral bioavailability rat in 2 mg/kg. It is filed as ADME, organism-based. As to conditions: in vivo.
Series [22] is described as follows: Clearance in rat at 2 mg/kg, iv and 2 mg/kg, po. Particulars: in vivo. The series is classed as ADME, organism-based.
A short description of series [23]: Mean residence time in rat at 2 mg/kg, iv and 2 mg/kg, po. It is filed as ADME, organism-based. Particulars: in vivo.

The IC50 is the concentration that inhibits the measured activity by half. As to `C[C@@H](Nc1nnc(-c2c[nH]c3ncccc23)o1)c1ccccc1`, the values for the microsomal CLint in [1] and in series [5] were 25 µL/min/mg and 64 µL/min/mg, respectively. The IC50 in [2] worked out at 310 nM; in [4], 370 nM; in [6], 32 nM. The Drug metabolism result in [3] is given as “Active”.
The bioavailability is the share of a dose that reaches the circulation, judged against a reference dose that is usually intravenous. Higher therefore signals much systemic uptake. In general, MRT refers to a mean duration of stay, worked out from the concentration-time curve. Usually solubility stands for the dissolved amount per volume that the medium holds. Low readings indicate a poorly soluble substance, high ones a readily soluble substance. For the molecule `Fc1ccccc1[C@H](Nc1nnc(-c2c[nH]c3ncccc23)o1)C1CC1`, the microsomal CLint in series [1] worked out at 63 µL/min/mg; in series [5], 59 µL/min/mg. Moreover, the “Cp(f)” value in series [7] came out at 60 nM; in series [17], 150 nM. In series [8], this molecule registered a bioavailability of 35%. The IC50 in [2] amounted to 240 nM; in [13] it was 31 nM; in series [15] it was 1600 nM; in series [4], 20 nM; in series [16], 880 nM; in [6], 0.85 nM. Further, the “Remaining Ser53 phospho-MCM2 vs control” value in series [9] turned out to be 46%. Further, the clearance in series [10] was 33.3 mL/min/kg. The molecule further gave an MRT in series [11] of 2.7 h. For the same molecule, the Vd in series [12] was 5.3 L/kg. Besides, the concentration in solution in series [14] (solubility) was 5 µg/mL (≈ 14.3 µM). In addition, in series [18], the “Remaining phospho-MCM2 (% of control)” value is recorded as 38%.
With `Fc1cnccc1[C@H](Nc1nnc(-c2c[nH]c3ncccc23)o1)C1CC1`, the Activity entry in series [19] is “tde”. The microsomal CLint was 45 µL/min/mg in [1] and 27 µL/min/mg in series [5]. For the same molecule, the “Cp(f)” value in series [7] amounted to 450 nM; in series [17], 2000 nM. For the same molecule, the IC50 in series [2] was 1900 nM; in [13], 940 nM; in [15], more than 50000 nM; in [4], 60 nM; in series [16] it was 5700 nM; in series [6], 1.8 nM. In addition, the “Remaining Ser53 phospho-MCM2 vs control” value in series [9] is reported as 24%. For the same molecule, the Vd in [20] stood at 6.1 L/kg. The bioavailability in series [21] was determined as 14%. The molecule also showed a clearance in [22] of 75 mL/min/kg. The amount in solution in [14] (solubility) came to 200 µg/mL (≈ 571 µM). This molecule displayed an MRT in series [23] of 1.4 h. The “Remaining phospho-MCM2 (% of control)” value in [18] is listed as 62%.
